According to ChEMBL document CHEMBL4706624, “Synthesis and evaluation of new quinazoline-benzimidazole hybrids as potent anti-microbial agents against multidrug resistant Staphylococcus aureus and Mycobacterium tuberculosis” (Eur J Med Chem, 2021):
In brackets after ≈: the same amount, converted by molar mass.

Assays:
[1] = Selectivity index, ratio of CC50 for cytotoxicity against African green monkey Vero cells to MIC for antibacterial activity against Staphylococcus aureus ATCC 29213; type: toxicity, cell-based; details: read-out: Selectivity Index
Outline: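 SI = Vero CC50 (MTT, 72 h) divided by MIC against S. aureus ATCC 29213 (CA-MHB broth microdilution, 16-18 h, 37 °C).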

[2] = test system: Mycobacteroides abscessus; assay: Antimycobacterial activity against Mycobacterium abscessus ATCC 19977 by broth microdilution method; type: functional
Outline: (§1)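 Broth microdilution MIC in Middlebrook 7H9 with 10% ADC-Tween-80 (BSA, dextrose, 0.2% glycerol, 0.05% Tween-80). Inoculum ~10⁶ cfu/mL set by OD600. Compounds were twofold serially diluted, 0.0064–0.00005 g/100 mL (DMSO stocks). Presto blue resazurin dye was used as read-out. MIC = lowest concentration inhibiting visible growth. Triplicate runs, each in duplicate.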

Mycobacteroides chelonae = assay: Antimycobacterial activity against Mycobacterium chelonae ATCC 35752 by broth microdilution method; type: functional; outline: as §1
Klebsiella pneumoniae = assay: Antibacterial activity against Klebsiella pneumoniae BAA-1705 measured after 16 to 18 hrs; type: functional; details: ATCC BAA-1705, time 16-18 hrs
Outline: (§2)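 Broth microdilution MIC. Strains grown on MHA; a single colony was grown overnight in CA-MHB at 37 °C with shaking for 18–24 h. Cultures were diluted by OD600 to ~10⁶ cfu/mL and exposed to compound at […]. Plates were incubated at 37 °C for 16-18 h. MIC = lowest concentration with no visible growth. Levofloxacin was the reference. Three independent runs, each in duplicate.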

Escherichia coli = assay: Antibacterial activity against Escherichia coli ATCC 25922 measured after 16 to 18 hrs; type: functional; details: time 16-18 hrs; outline: as §2
[3] = test system: Mycobacterium tuberculosis; assay: Antitubercular activity against Mycobacterium tuberculosis H37Rv ATCC 27294 measured after 7 days by broth microdilution method; type: functional; details: H37Rv ATCC 27294, 168 h, time 7 day
Outline: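 H37Rv in Middlebrook 7H9 with 10% ADC, 0.2% glycerol, 0.05% Tween-80. Inoculum ~10⁶ cfu/mL set by OD600. Twofold serial dilutions, 0.0064–0.00005 g/100 mL. Incubated at 37 °C for 7 days, then Presto blue resazurin read-out. MIC = lowest concentration inhibiting visible growth. Triplicate runs, each in duplicate.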

[4] = Cytotoxicity against African green monkey Vero cells assessed as reduction in cell viability measured after 72 hrs by MTT assay; type: cell-based; details: chlorocebus sabaeus
Outline: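 Vero cells (ATCC CCL-81), ~10³ cells/well, held 24 h at 37 °C in 5% CO₂. Compound at 100–5 mg/L for 72 h. MTT was added for 4 h, formazan dissolved in DMSO, OD read at 540 nm. CC50 = concentration giving 50% viability reduction. Doxorubicin was the positive control. Triplicate.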

[5] = test system: Mycolicibacterium fortuitum; assay: Antimycobacterial activity against Mycobacterium fortuitum ATCC 6841 by broth microdilution method; type: functional; outline: as §1
Acinetobacter baumannii = assay: Antibacterial activity against Acinetobacter baumannii BAA1605 measured after 16 to 18 hrs; type: functional; details: time 16-18 hrs; outline: as §2
Staphylococcus aureus [6] = assay: Antibacterial activity against Staphylococcus aureus ATCC 29213 measured after 16 to 18 hrs; type: functional; details: time 16-18 hrs; outline: as §2
Pseudomonas aeruginosa = assay: Antibacterial activity against Pseudomonas aeruginosa ATCC 27853 measured after 16 to 18 hrs; type: functional; details: time 16-18 hrs; outline: as §2
Staphylococcus aureus [7] = assay: Antibacterial activity against methicillin-sensitive Staphylococcus aureus ATCC 29213 measured after 16 to 18 hrs; type: functional; details: time 16-18 hrs; outline: as §2
Staphylococcus aureus [8] = assay: Antibacterial activity against methicillin-resistant Staphylococcus aureus NR10198 measured after 16 to 18 hrs; type: functional; details: time 16-18 hrs; outline: as §2
Staphylococcus aureus [9] = assay: Antibacterial activity against methicillin-resistant Staphylococcus aureus NR100 measured after 16 to 18 hrs; type: functional; details: time 16-18 hrs; outline: as §2
Staphylococcus aureus [10] = assay: Antibacterial activity against methicillin-resistant Staphylococcus aureus NR119 measured after 16 to 18 hrs; type: functional; details: time 16-18 hrs; outline: as §2
Staphylococcus aureus [11] = assay: Antibacterial activity against methicillin-resistant Staphylococcus aureus NR10129 measured after 16 to 18 hrs; type: functional; details: time 16-18 hrs; outline: as §2
Staphylococcus aureus [12] = assay: Antibacterial activity against methicillin-resistant Staphylococcus aureus NR10186 measured after 16 to 18 hrs; type: functional; details: time 16-18 hrs; outline: as §2
Staphylococcus aureus [13] = assay: Antibacterial activity against methicillin-resistant Staphylococcus aureus NR10193 measured after 16 to 18 hrs; type: functional; details: time 16-18 hrs; outline: as §2
Staphylococcus aureus [14] = assay: Antibacterial activity against vancomycin-resistant Staphylococcus aureus VRS1 measured after 16 to 18 hrs; type: functional; details: time 16-18 hrs; outline: as §2
Staphylococcus aureus [15] = assay: Antibacterial activity against methicillin-resistant Staphylococcus aureus NR10191 measured after 16 to 18 hrs; type: functional; details: time 16-18 hrs; outline: as §2
Staphylococcus aureus [16] = assay: Antibacterial activity against vancomycin-resistant Staphylococcus aureus VRS4 measured after 16 to 18 hrs; type: functional; details: time 16-18 hrs; outline: as §2
Staphylococcus aureus [17] = assay: Antibacterial activity against vancomycin-resistant Staphylococcus aureus VRS12 measured after 16 to 18 hrs; type: functional; details: time 16-18 hrs; outline: as §2
Staphylococcus aureus [18] = assay: Antibacterial activity against methicillin-resistant Staphylococcus aureus NR10194 measured after 16 to 18 hrs; type: functional; details: time 16-18 hrs; outline: as §2
Staphylococcus aureus [19] = assay: Antibacterial activity against methicillin-resistant Staphylococcus aureus NR10192 measured after 16 to 18 hrs; type: functional; details: time 16-18 hrs; outline: as §2

## COc1ccc(-c2nc(Nc3ccc(-c4nc5cc([N+](=O)[O-])ccc5[nH]4)cc3)c3ccccc3n2)cc1OC
[1]
  selectivity ratio: 12.5
[2]
  MIC: > 64 µg/mL
Mycobacteroides chelonae
  MIC: 8 µg/mL (≈ 15.4 µM)
Klebsiella pneumoniae
  MIC: > 64 µg/mL
Escherichia coli
  MIC: > 64 µg/mL
[3]
  MIC: 8 µg/mL (≈ 15.4 µM)
[4]
  CC50 at 72 h: 100 µg/mL (≈ 193 µM)
[5]
  MIC: 4 µg/mL (≈ 7.71 µM)
Acinetobacter baumannii
  MIC: > 64 µg/mL
Staphylococcus aureus [6]
  MIC: > 64 µg/mL
Pseudomonas aeruginosa
  MIC: > 64 µg/mL

## CN[C@@H]1[C@H](O[C@H]2[C@H](O[C@H]3[C@H](O)[C@@H](O)[C@H](N=C(N)N)[C@@H](O)[C@@H]3N=C(N)N)O[C@@H](C)[C@]2(O)C=O)O[C@@H](CO)[C@H](O)[C@H]1O [STREPTOMYCIN]
[3]
  MIC: 1 µg/mL (≈ 1.72 µM)

## Brc1ccc2[nH]c(-c3ccc(Nc4nc(-c5ccccc5)nc5ccccc45)cc3)nc2c1
Klebsiella pneumoniae
  MIC: > 64 µg/mL
Escherichia coli
  MIC: > 64 µg/mL
Acinetobacter baumannii
  MIC: > 64 µg/mL
Staphylococcus aureus [6]
  MIC: > 64 µg/mL
Pseudomonas aeruginosa
  MIC: > 64 µg/mL

## CC[C@@H](CO)NCCN[C@@H](CC)CO [ETHAMBUTOL]
[3]
  MIC: 1 µg/mL (≈ 4.89 µM)

## COc1ccc(-c2nc(Nc3ccc(-c4nc5cc(Cl)ccc5[nH]4)cc3)c3ccccc3n2)cc1OC
[1]
  selectivity ratio: > 6.25
[2]
  MIC: > 64 µg/mL
Mycobacteroides chelonae
  MIC: > 64 µg/mL
Klebsiella pneumoniae
  MIC: > 64 µg/mL
Escherichia coli
  MIC: > 64 µg/mL
[3]
  MIC: 32 µg/mL (≈ 63 µM)
[4]
  CC50 at 72 h: > 100 µg/mL
[5]
  MIC: > 64 µg/mL
Acinetobacter baumannii
  MIC: > 64 µg/mL
Staphylococcus aureus [6]
  MIC: 16 µg/mL (≈ 31.5 µM)
Pseudomonas aeruginosa
  MIC: > 64 µg/mL

## O=C(Nc1ccc(Nc2nc(-c3ccccc3)nc3ccccc23)cc1)c1cc(Br)ccc1Cl
[3]
  MIC: 4 µg/mL (≈ 7.55 µM)

## CCCCCCCCCC(=O)N[C@@H](Cc1c[nH]c2ccccc12)C(=O)N[C@H](CC(N)=O)C(=O)N[C@@H](CC(=O)O)C(=O)N[C@@H]1C(=O)NCC(=O)N[C@@H](CCCN)C(=O)N[C@@H](CC(=O)O)C(=O)N[C@H](C)C(=O)N[C@@H](CC(=O)O)C(=O)NCC(=O)N[C@H](CO)C(=O)N[C@@H]([C@H](C)CC(=O)O)C(=O)N[C@@H](CC(=O)c2ccccc2N)C(=O)O[C@@H]1C
Staphylococcus aureus [7]
  MIC: 1 µg/mL (≈ 0.617 µM)
Staphylococcus aureus [8]
  MIC: 0.5 µg/mL (≈ 0.309 µM)
Staphylococcus aureus [9]
  MIC: 1 µg/mL (≈ 0.617 µM)
Staphylococcus aureus [10]
  MIC: 1 µg/mL (≈ 0.617 µM)
Staphylococcus aureus [11]
  MIC: 0.5 µg/mL (≈ 0.309 µM)
Staphylococcus aureus [12]
  MIC: 0.5 µg/mL (≈ 0.309 µM)
Staphylococcus aureus [13]
  MIC: 1 µg/mL (≈ 0.617 µM)
Staphylococcus aureus [14]
  MIC: 1 µg/mL (≈ 0.617 µM)
Staphylococcus aureus [15]
  MIC: 1 µg/mL (≈ 0.617 µM)
Staphylococcus aureus [16]
  MIC: 0.5 µg/mL (≈ 0.309 µM)
Staphylococcus aureus [17]
  MIC: 0.5 µg/mL (≈ 0.309 µM)
Staphylococcus aureus [18]
  MIC: 0.5 µg/mL (≈ 0.309 µM)
Staphylococcus aureus [19]
  MIC: 1 µg/mL (≈ 0.617 µM)

## Fc1ccc2[nH]c(-c3ccc(Nc4nc(-c5ccccc5)nc5ccccc45)cc3)nc2c1
[1]
  selectivity ratio: 10
[2]
  MIC: > 64 µg/mL
Mycobacteroides chelonae
  MIC: 32 µg/mL (≈ 74.2 µM)
Klebsiella pneumoniae
  MIC: > 64 µg/mL
Escherichia coli
  MIC: > 64 µg/mL
[3]
  MIC: > 64 µg/mL
[4]
  CC50 at 72 h: 40 µg/mL (≈ 92.7 µM)
[5]
  MIC: > 64 µg/mL
Acinetobacter baumannii
  MIC: > 64 µg/mL
Staphylococcus aureus [6]
  MIC: 4 µg/mL (≈ 9.27 µM)
Pseudomonas aeruginosa
  MIC: > 64 µg/mL

## CN[C@H](CC(C)C)C(=O)N[C@H]1C(=O)N[C@@H](CC(N)=O)C(=O)N[C@H]2C(=O)N[C@H]3C(=O)N[C@H](C(=O)N[C@H](C(=O)O)c4cc(O)cc(O)c4-c4cc3ccc4O)[C@H](O)c3ccc(c(Cl)c3)Oc3cc2cc(c3O[C@@H]2O[C@H](CO)[C@@H](O)[C@H](O)[C@H]2O[C@H]2C[C@](C)(N)[C@H](O)[C@H](C)O2)Oc2ccc(cc2Cl)[C@H]1O [VANCOMYCIN]
Staphylococcus aureus [14]
  MIC: > 64 µg/mL
Staphylococcus aureus [16]
  MIC: > 64 µg/mL
Staphylococcus aureus [17]
  MIC: > 64 µg/mL

## O=C(Nc1ccc2nc(-c3ccc(Br)cc3F)[nH]c2c1)c1ccc(Nc2nc(-c3ccccc3)nc3ccccc23)cc1
[2]
  MIC: > 64 µg/mL
Mycobacteroides chelonae
  MIC: > 64 µg/mL
Klebsiella pneumoniae
  MIC: > 64 µg/mL
Escherichia coli
  MIC: > 64 µg/mL
[3]
  MIC: > 64 µg/mL
[5]
  MIC: > 64 µg/mL
Acinetobacter baumannii
  MIC: > 64 µg/mL
Staphylococcus aureus [6]
  MIC: 64 µg/mL (≈ 102 µM)
Pseudomonas aeruginosa
  MIC: > 64 µg/mL

## C[C@@H](O)[C@H]1C(=O)N2C(C(=O)O)=C(S[C@@H]3CN[C@H](C(=O)N(C)C)C3)[C@H](C)[C@H]12 [MEROPENEM]
Staphylococcus aureus [7]
  MIC: 0.0625 µg/mL (≈ 0.163 µM)
Staphylococcus aureus [8]
  MIC: 4 µg/mL (≈ 10.4 µM)
Staphylococcus aureus [9]
  MIC: 32 µg/mL (≈ 83.4 µM)
Staphylococcus aureus [10]
  MIC: 64 µg/mL (≈ 167 µM)
Staphylococcus aureus [11]
  MIC: 4 µg/mL (≈ 10.4 µM)
Staphylococcus aureus [12]
  MIC: 8 µg/mL (≈ 20.9 µM)
Staphylococcus aureus [13]
  MIC: 64 µg/mL (≈ 167 µM)
Staphylococcus aureus [14]
  MIC: 64 µg/mL (≈ 167 µM)
Staphylococcus aureus [15]
  MIC: 64 µg/mL (≈ 167 µM)
Staphylococcus aureus [16]
  MIC: 64 µg/mL (≈ 167 µM)
Staphylococcus aureus [17]
  MIC: 16 µg/mL (≈ 41.7 µM)
Staphylococcus aureus [18]
  MIC: 1 µg/mL (≈ 2.61 µM)
Staphylococcus aureus [19]
  MIC: 64 µg/mL (≈ 167 µM)
